Calls of active or inactive are those of the source. The calls are words filed in the database; no cut-off is given here.

As a reminder, the inhibition is the change of the read-out against control, counted positive when it falls. By EC50 is commonly meant the midpoint of the concentration-response curve.

Experiment [1] concerns the target T1, DNA (cytosine-5)-methyltransferase 3A (Homo sapiens, UniProt Q9Y6K1). Nature of the experiment: Inhibition of human DNMT3A catalytic domain using AdoMet assessed as reduction of methylation in 5'-biotin/3' 6-carboxyfluorescein labeled DNA duplex at CpG site at 32 uM after 1 hr by fluorescence assay relative to control.
Experiment [2] deals with T2, DNA (cytosine-5)-methyltransferase 1 (Homo sapiens, UniProt P26358). Nature of the experiment: Inhibition of full length His-tagged human DNMT1 using SAM/[methyl-3H]SAM assessed as reduction of methylation in biotinylated hemimethylated DNA duplex at 32 uM after 1 hr by scintillation counting method relative to control.
T2 sequence (P26358 whole entry, the tested form may be a part): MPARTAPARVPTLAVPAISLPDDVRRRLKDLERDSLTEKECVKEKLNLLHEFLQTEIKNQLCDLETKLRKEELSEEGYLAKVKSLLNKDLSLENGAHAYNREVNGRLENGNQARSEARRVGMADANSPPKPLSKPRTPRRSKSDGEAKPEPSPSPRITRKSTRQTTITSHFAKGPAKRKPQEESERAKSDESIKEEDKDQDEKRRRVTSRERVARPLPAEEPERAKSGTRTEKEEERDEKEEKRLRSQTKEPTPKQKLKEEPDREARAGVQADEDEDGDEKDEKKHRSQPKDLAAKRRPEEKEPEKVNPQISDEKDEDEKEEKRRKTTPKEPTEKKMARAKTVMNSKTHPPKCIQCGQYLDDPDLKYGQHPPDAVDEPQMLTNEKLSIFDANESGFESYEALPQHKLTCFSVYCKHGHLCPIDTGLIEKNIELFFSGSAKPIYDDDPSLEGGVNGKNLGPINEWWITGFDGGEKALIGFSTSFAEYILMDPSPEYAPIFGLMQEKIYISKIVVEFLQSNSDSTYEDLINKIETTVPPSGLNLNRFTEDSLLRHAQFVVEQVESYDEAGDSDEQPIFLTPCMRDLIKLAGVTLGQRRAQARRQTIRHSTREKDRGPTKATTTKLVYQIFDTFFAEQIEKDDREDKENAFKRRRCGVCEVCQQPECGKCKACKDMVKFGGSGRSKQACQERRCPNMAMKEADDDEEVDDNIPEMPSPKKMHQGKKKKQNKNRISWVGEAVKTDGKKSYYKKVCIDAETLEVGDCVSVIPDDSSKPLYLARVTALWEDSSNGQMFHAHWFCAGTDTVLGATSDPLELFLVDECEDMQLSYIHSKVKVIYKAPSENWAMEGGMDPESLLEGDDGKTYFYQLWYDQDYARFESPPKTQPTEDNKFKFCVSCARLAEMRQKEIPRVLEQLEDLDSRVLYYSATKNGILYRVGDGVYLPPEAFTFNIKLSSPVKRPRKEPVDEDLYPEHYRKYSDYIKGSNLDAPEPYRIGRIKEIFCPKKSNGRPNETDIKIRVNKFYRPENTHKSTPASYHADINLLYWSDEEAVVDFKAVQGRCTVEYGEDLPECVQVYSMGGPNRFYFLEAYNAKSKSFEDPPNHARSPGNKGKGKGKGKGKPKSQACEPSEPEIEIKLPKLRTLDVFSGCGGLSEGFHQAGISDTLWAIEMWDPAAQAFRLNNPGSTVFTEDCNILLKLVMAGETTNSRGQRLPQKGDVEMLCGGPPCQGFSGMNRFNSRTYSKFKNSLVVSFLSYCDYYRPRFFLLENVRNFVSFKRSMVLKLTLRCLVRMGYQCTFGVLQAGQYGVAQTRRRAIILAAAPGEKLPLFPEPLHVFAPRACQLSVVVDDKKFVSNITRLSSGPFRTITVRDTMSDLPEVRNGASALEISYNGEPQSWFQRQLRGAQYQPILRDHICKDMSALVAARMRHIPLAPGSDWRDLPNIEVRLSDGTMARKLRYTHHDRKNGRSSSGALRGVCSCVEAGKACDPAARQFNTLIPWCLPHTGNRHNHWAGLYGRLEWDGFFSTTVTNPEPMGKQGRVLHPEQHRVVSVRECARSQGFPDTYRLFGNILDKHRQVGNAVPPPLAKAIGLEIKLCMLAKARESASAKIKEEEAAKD
Experiment [3] has as its target T1, DNA (cytosine-5)-methyltransferase 3A. Nature of the experiment: Inhibition of human DNMT3A catalytic domain using AdoMet assessed as reduction of methylation in 5'-biotin/3' 6-carboxyfluorescein labeled DNA duplex at CpG site at 10 uM after 1 hr by fluorescence assay relative to control.
For experiment [4], the target named is T2, DNA (cytosine-5)-methyltransferase 1. Nature of the experiment: Inhibition of full length His-tagged human DNMT1 using SAM/[methyl-3H]SAM assessed as reduction of methylation in biotinylated hemimethylated DNA duplex at 100 uM after 1 hr by scintillation counting method relative to control.
Experiment [5] has as its target T1, DNA (cytosine-5)-methyltransferase 3A. Nature of the experiment: Inhibition of human DNMT3A catalytic domain using AdoMet assessed as reduction of methylation in 5'-biotin/3' 6-carboxyfluorescein labeled DNA duplex at CpG site after 1 hr by fluorescence assay. An outline of the steps: (§1)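 Human full-length DNMT1 and catalytic DNMT3A tested for methylation of a DNA duplex; the paper gives assay details elsewhere. EC50 from a sigmoid dose-response fit with variable Hill slope; reported as median with SE from at least two independent experiments for DNMT1 and three for DNMT3A; DNMT3A curves run in technical duplicates.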

The species entered for experiment [6] is Homo sapiens. As to the kind of experiment: Inhibition of DNMT in human KG1 cells assessed as luciferase gene driven CMV promoter demethylation by measuring luciferase reactivation at 5 uM after 24 hrs by luciferase reporter gene assay. Type of experiment: cell-based. An outline of the steps:
(§2)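 Leukemia KG-1 cells carrying a stable luciferase gene under a partially methylated CMV promoter, treated in 96-well plates for 24 h. Luciferase signal read by luminescence (Britelite); reactivation fold expressed as ratio to non-treated cells. Mean of three experiments with standard error.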
On the technique in general: A reporter such as luciferase makes a cellular process visible.

For experiment [7], the species on record is Homo sapiens. As to the kind of experiment: Inhibition of DNMT in human KG1 cells assessed as luciferase gene driven CMV promoter demethylation by measuring luciferase reactivation at 1 uM after 24 hrs by luciferase reporter gene assay. Type of experiment: cell-based. An outline of the steps: as §2
Experiment [8] has as its target T2, DNA (cytosine-5)-methyltransferase 1. As to the kind of experiment: Inhibition of full length His-tagged human DNMT1 using SAM/[methyl-3H]SAM assessed as reduction of methylation in biotinylated hemimethylated DNA duplex after 1 hr by scintillation counting method. An outline of the steps:
as §1

T1 sequence (Q9Y6K1 whole entry, looked up, the tested form may be a part): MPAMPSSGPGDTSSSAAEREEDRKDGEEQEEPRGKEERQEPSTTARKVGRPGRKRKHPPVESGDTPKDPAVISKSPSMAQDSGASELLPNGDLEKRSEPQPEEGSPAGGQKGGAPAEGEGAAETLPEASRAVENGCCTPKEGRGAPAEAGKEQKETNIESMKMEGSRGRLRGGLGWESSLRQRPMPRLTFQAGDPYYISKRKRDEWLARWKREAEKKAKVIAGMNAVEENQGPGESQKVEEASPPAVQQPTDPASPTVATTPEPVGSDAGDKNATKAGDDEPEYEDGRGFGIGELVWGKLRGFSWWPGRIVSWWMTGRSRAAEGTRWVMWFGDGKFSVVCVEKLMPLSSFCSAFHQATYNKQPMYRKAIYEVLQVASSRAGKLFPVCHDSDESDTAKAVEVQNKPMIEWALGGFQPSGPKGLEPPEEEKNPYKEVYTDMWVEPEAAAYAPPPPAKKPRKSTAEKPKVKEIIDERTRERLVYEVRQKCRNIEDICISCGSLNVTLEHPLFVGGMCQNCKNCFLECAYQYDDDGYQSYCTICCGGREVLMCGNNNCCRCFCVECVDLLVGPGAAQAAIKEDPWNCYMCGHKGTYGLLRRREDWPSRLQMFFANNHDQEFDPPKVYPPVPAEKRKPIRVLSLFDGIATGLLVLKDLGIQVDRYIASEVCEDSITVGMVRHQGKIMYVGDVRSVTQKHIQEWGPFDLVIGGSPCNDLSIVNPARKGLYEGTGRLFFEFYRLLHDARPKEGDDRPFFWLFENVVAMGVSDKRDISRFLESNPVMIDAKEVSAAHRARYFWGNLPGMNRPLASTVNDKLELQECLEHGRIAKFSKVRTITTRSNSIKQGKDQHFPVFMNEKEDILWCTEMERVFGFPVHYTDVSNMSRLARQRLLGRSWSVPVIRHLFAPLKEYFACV

Turning to `Clc1cccc(CCNc2ncnc3cc(OCC4CCN(CCNc5ccnc6ccccc56)CC4)ccc23)c1`, the inhibition in experiment [1] turned out to be 98%; in experiment [2], 0%; in experiment [3], 84%; in experiment [4], 97%. Besides, the EC50 in experiment [5] stood at 1 µM.

Regarding `c1ccc(CCCNc2ncnc3cc(OCC4CCN(CCNc5cccc6ccccc56)CC4)ccc23)cc1`, the inhibition in experiment [1], in experiment [2], in experiment [3] and in experiment [4] was 0% in each case. The inhibition result in the experiment listed under Homo sapiens [6] and in the experiment listed under Homo sapiens [7] was “inactive” in each case.

For the compound `Clc1ccc(CCNc2ncnc3cc(OCC4CCN(CCNc5ccnc6ccccc56)CC4)ccc23)cc1`, the inhibition was 100% in experiment [1], 75% in experiment [2], 88% in experiment [3] and 97% in experiment [4]. Moreover, the EC50 in experiment [8] was found to be 26 µM; in experiment [5], 1.2 µM.

`c1ccc(NCCNc2ncnc3cc(OCC4CCN(CCNc5ccnc6ccccc56)CC4)ccc23)cc1`: the inhibition in experiment [1] worked out at 95%; in experiment [2] it was 61%; in experiment [3], 76%; in experiment [4], 93%. Besides, the EC50 in experiment [8] is 73 µM; in experiment [5], 6.8 µM.

As for `CN(CCN1CCC(COc2ccc3c(NCCCc4ccccc4)ncnc3c2)CC1)c1ccnc2ccccc12`, the inhibition worked out at 66% in experiment [1], 10% in experiment [2], 53% in experiment [3] and 57% in experiment [4].

Turning to `Cc1cc(NCCN2CCC(COc3ccc4c(NCCCc5ccccc5)ncnc4c3)CC2)c2cccc(C)c2n1`, the inhibition in experiment [1] stood at 82%; in experiment [2] it was 33%; in experiment [3], 81%; in experiment [4] it was 99%.

Consider `NS(=O)(=O)c1ccc(CCNc2ncnc3cc(OCC4CCN(CCNc5ccnc6ccccc56)CC4)ccc23)cc1`, for which the inhibition in experiment [1] came to 93%; in experiment [2], 59%; in experiment [3], 0%; in experiment [4], 100%.

Regarding `c1ccc(CCCNc2ncnc3cc(OCC4CCN(CCNc5cccc6ncccc56)CC4)ccc23)cc1`, the inhibition in experiment [1] is 60%; in experiment [2] it was 0%; in experiment [3], 50%; in experiment [4], 0%.

In the case of `c1ccc(CN2CCN(CCNc3ncnc4cc(OCC5CCN(CCNc6ccnc7ccccc67)CC5)ccc34)CC2)cc1`, the inhibition in experiment [1] was 88%; in experiment [2], 0%; in experiment [3] it was 62%; in experiment [4], 71%.

For the compound `Nc1ccc(CCNc2ncnc3cc(OCC4CCN(CCNc5ccnc6ccccc56)CC4)ccc23)cc1`, the inhibition came out at 96% in experiment [1], 59% in experiment [2], 68% in experiment [3] and 97% in experiment [4].

On to `c1ccc(CNc2ncnc3cc(OCC4CCN(CCNc5ccnc6ccccc56)CC4)ccc23)cc1`, for which the inhibition in experiment [1] came to 81%; in experiment [2] it was 22%; in experiment [3] it was 43%; in experiment [4], 26%.

`c1ccc(CCCNc2ncnc3cc(OCCCNCCNc4ccnc5ccccc45)ccc23)cc1`: the inhibition in experiment [1] was 85%; in experiment [2] it was 0%; in experiment [3], 59%; in experiment [4], 90%.

On to `Clc1ccc2c(NCCN3CCC(COc4ccc5c(NCCCc6ccccc6)ncnc5c4)CC3)ccnc2c1`, for which the inhibition in experiment [1] was 62%; in experiment [2], 33%; in experiment [3], 70%; in experiment [4], 79%.

Consider `c1ccc2c(CCCNc3ncnc4cc(OCC5CCN(CCNc6ccnc7ccccc67)CC5)ccc34)cccc2c1`, for which the inhibition in experiment [1] stood at 60%; in experiment [2] it was 100%; in experiment [3], 96%; in experiment [4], 100%. For the same compound, the EC50 is 16 µM in experiment [8] and 1.9 µM in experiment [5].

Take `COc1ccc2c(NCCN3CCC(COc4ccc5c(NCCCc6ccccc6)ncnc5c4)CC3)ccnc2c1`: the inhibition worked out at 80% in experiment [1], 35% in experiment [2], 70% in experiment [3] and 90% in experiment [4].

`COCn1ccc(NCCN2CCC(COc3ccc4c(NCCCc5ccccc5)ncnc4c3)CC2)nc1=O`: the inhibition in experiment [1] was 44%; in experiment [2] it was 0%; in experiment [3] it was 10%; in experiment [4] it was 11%.

`c1ccc(CCCNc2ncnc3cc(OCCN4CCN(CCNc5ccnc6ccccc56)CC4)ccc23)cc1`: the inhibition stood at 67% in experiment [1], 0% in experiment [2], 37% in experiment [3] and 83% in experiment [4].

With `c1ccc(CCNc2ncnc3cc(OCC4CCN(CCNc5ccnc6ccccc56)CC4)ccc23)cc1`, the inhibition in experiment [1] was determined as 99%; in experiment [2], 38%; in experiment [3], 80%; in experiment [4], 98%. In addition, the results for the EC50 in experiment [8] and in experiment [5] were 32 µM and 4.9 µM, respectively.

With `COc1cc2nccc(NCCN3CCC(COc4ccc5c(NCCCc6ccccc6)ncnc5c4)CC3)c2cc1OC`, the inhibition in experiment [1] worked out at 95%; in experiment [2] it was 57%; in experiment [3], 95%; in experiment [4], 81%. Besides, the 50% effective concentration (EC50) in experiment [8] was 30 µM; in experiment [5] it was 1.4 µM.

Consider `CCCNc1ncnc2cc(OCC3CCN(CCNc4ccnc5ccccc45)CC3)ccc12`, for which the inhibition in experiment [1] came to 69%; in experiment [2] it was 0%; in experiment [3], 28%; in experiment [4], 95%.

For the compound `Nc1ncnc2cc(OCC3CCN(CCNc4ccnc5ccccc45)CC3)ccc12`, the inhibition in experiment [1] was 68%; in experiment [2], 0%; in experiment [3] it was 16%; in experiment [4], 99%.

For `O=c1c2ccc(OCC3CCN(CCNc4ccnc5ccccc45)CC3)cc2ncn1CCCc1ccccc1`, the inhibition in experiment [1] amounted to 99%; in experiment [2], 0%; in experiment [3], 65%; in experiment [4] it was 90%.

Consider `c1ccc(CCCNc2ncnc3cc(OCC4CCN(CCNc5ccc6ccccc6c5)CC4)ccc23)cc1`, for which the inhibition in experiment [1], in experiment [2], in experiment [3] and in experiment [4] was 0% in each case.

As to `Cn1ccc2cc(NCCN3CCC(COc4ccc5c(NCCCc6ccccc6)ncnc5c4)CC3)ccc21`, the inhibition in experiment [1] is 90%; in experiment [2], 21%; in experiment [3], 74%; in experiment [4], 50%.

On to `FC(F)(F)c1cc(NCCN2CCC(COc3ccc4c(NCCCc5ccccc5)ncnc4c3)CC2)c2ccccc2n1`, for which the inhibition in experiment [1] is 0%; in experiment [2], 0%; in experiment [3] it was 0%; in experiment [4], 13%.

`O=[N+]([O-])c1ccc(CCNc2ncnc3cc(OCC4CCN(CCNc5ccnc6ccccc56)CC4)ccc23)cc1`: the inhibition turned out to be 74% in experiment [1], 0% in experiment [2], 54% in experiment [3] and 72% in experiment [4].

`CC(C)c1ccc(CCNc2ncnc3cc(OCC4CCN(CCNc5ccnc6ccccc56)CC4)ccc23)cc1`: the inhibition in experiment [1] worked out at 83%; in experiment [2], 0%; in experiment [3], 53%; in experiment [4] it was 8%.

Consider `COc1ccc(CCNc2ncnc3cc(OCC4CCN(CCNc5ccnc6ccccc56)CC4)ccc23)cc1`, for which the inhibition came to 100% in experiment [1], 82% in experiment [2], 82% in experiment [3] and 100% in experiment [4]. In addition, the figures for the EC50 in experiment [8] and in experiment [5] were 27 µM and 3.4 µM, respectively.

Take `Cc1cc(NCCN2CCC(COc3ccc4c(NCCCc5ccccc5)ncnc4c3)CC2)c2ccccc2n1`: the inhibition in experiment [1] is 100%; in experiment [2], 83%; in experiment [3], 89%; in experiment [4] it was 100%. Further, the EC50 in experiment [8] is 24 µM; in experiment [5], 2.1 µM.

`c1ccc(CCCNc2ncnc3cc(OCC4CCN(c5ccnc6ccccc56)CC4)ccc23)cc1`: the inhibition worked out at 0% in experiment [1], 0% in experiment [2], 0% in experiment [3] and 6% in experiment [4].
